Screens as filed in PubChem.
Shown are actives, neighbours in structure and some others; about 1% of the full set was active somewhere.
thrombin 1536: human alpha-thrombin inhibitors, primary screen, counter-screen for coagulation protease inhibitor project, biochemical, 1536-well, fluorogenic AMC substrate | Prothrombin (Homo sapiens), P00734 | Boc-VPR-AMC fluorogenic substrate cleavage | inhibition, % at 5 µM | 220,000 compounds, 0.26% hits | AID 1046, 2008;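 active means inhibition at or above 40%; inactive means inhibition below 40%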;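 further: 0% = enzyme with no compound and 100% = wells without enzyme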
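System – human alpha-thrombin · Medium – pH 7.5 Tris (50 mM) with NaCl 150 mM, Tween 20 0.05% · Compound – single-point dosing at 5 µM, 0.2% DMSO · Incubation – enzyme reaction carried out at room temperature · Technique – fluorescence of released AMC, ex 355 nm, em 460 nm · Read-out basis – % inhibition of thrombin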
hK5 inh: human KLK5 protease inhibitors, primary screen, biochemical, 1536-well; Kallikrein-5 (Homo sapiens), Q9Y337; recombinant hK5, fluorogenic AMC substrate cleavage; AID 873, 2007; 210,000 compounds, 0.59% hits; inhibition, % at 5 µM;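 active means inhibition of 40% or more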;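 further: 0% = enzyme controls without compound and 100% = no-enzyme blanks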
Target sequence (Q9Y337 67-293 limits assumed): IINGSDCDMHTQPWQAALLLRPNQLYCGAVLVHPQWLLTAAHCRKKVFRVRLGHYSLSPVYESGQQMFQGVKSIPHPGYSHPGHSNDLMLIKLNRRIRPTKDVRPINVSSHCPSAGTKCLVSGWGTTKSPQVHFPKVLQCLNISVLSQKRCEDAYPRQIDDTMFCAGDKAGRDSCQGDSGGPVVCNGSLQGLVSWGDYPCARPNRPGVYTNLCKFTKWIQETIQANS
FXIa inh: human FXIa protease inhibitors, primary screen, biochemical, 1536-well; Coagulation factor XI (Homo sapiens), P03951; purified FXIa, Boc-Glu-Ala-Arg-AMC fluorogenic substrate; inhibition, % at 5 µM; 220,000 compounds, 0.14% hits;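 active means inhibition of at least 40%; inactive means inhibition below 40%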;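 further: fluorescence of freed AMC excited at 355 nm; 0% = enzyme without compound and 100% = no enzyme blank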
FXIIa inh: human FXIIa protease inhibitors, primary screen, biochemical, 1536-well; Coagulation factor XII (Homo sapiens), P00748; purified FXIIa, Boc-QGR-AMC fluorogenic substrate, 2 h; inhibition, % at 5 µM; 220,000 compounds, 0.3% hits; AID 800, 2007; in the data active means inhibition above about 40%;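 further: 0% = enzyme with no compound and 100% = blank without enzyme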
Starred values were filed as active, the others as inactive.

For O=C(Cn1nnc(-c2cccc(C(F)(F)F)c2)n1)N1CCOCC1 the results were thrombin 1536 33, hK5 inh 51*, FXIa inh 23 and FXIIa inh 17.
For CS(=O)(=O)N(Cc1ccco1)CC(O)Cn1c2ccccc2c2ccccc21 (stereo not given) the results were thrombin 1536 38, hK5 inh 44*, FXIa inh 13 and FXIIa inh 2.
C=CCN(C(=O)CSc1nc2[nH]ncc2c(=O)n1-c1ccccc1OC)c1ccccc1 was read as thrombin 1536 2, hK5 inh 2, FXIa inh 10 and FXIIa inh 16.
For COc1ccc(Cn2nnnc2C(c2cc(OC)ccc2OC)N2CCC(C(N)=O)CC2)cc1 (stereo not given) the results were thrombin 1536 37, hK5 inh 70*, FXIa inh 15 and FXIIa inh 23.
For COc1ccc(S(=O)(=O)n2nc(-c3ccc(Cl)cc3)cc2N)cc1OC the results were thrombin 1536 4, hK5 inh 48*, FXIa inh -4 and FXIIa inh 7.
Screening Cc1cc(NC(=O)COC(=O)c2cccc(S(=O)(=O)N(C)C3CCCCC3)c2)no1 returned thrombin 1536 4, hK5 inh 9, FXIa inh 7 and FXIIa inh 43*.
CCN(N=O)[C@@H](Cc1ccccc1)CN(N=O)[C@@H](Cc1ccccc1)CN(C)N=O was read as thrombin 1536 -1, hK5 inh 0, FXIa inh 1 and FXIIa inh 6.
Screening COc1cc(-c2nc(CN(C)Cc3nnc(C)o3)c(C)o2)ccc1F returned thrombin 1536 -5, hK5 inh 5, FXIa inh 1 and FXIIa inh 11.
For Cc1ccc2c(c1)[nH]c1c(=O)n(CCC3=CCCCC3)cnc12 the results were thrombin 1536 64*, hK5 inh 19, FXIa inh -3 and FXIIa inh 5.
For Cc1ccc(S(=O)(=O)N2CCN(Cc3cc(C(C)C)ccc3O)CC2)cc1 the results were thrombin 1536 0, hK5 inh 3, FXIa inh 14 and FXIIa inh 43*.
Screening O=C(Nc1cc([N+](=O)[O-])ccc1N1CCOCC1)c1ccco1 returned thrombin 1536 29, hK5 inh 21, FXIa inh 43* and FXIIa inh 16.
Screening Cc1nn(CC(=O)Nc2ccc(Cl)c(S(=O)(=O)N(C)C)c2)c(C)c1[N+](=O)[O-] returned thrombin 1536 -10, hK5 inh 0, FXIa inh -15 and FXIIa inh 1.
For COC(=O)C(C)Sc1nnc(Cc2cc(=O)[nH]c(=O)[nH]2)n1-c1ccc(Cl)cc1 (stereo not given) the results were thrombin 1536 24, hK5 inh 30, FXIa inh 8 and FXIIa inh 43*.
Cc1ccc(NS(=O)(=O)c2ccc(C(=O)OCC(=O)Nc3cc(C)on3)cc2)cc1 was read as thrombin 1536 15, hK5 inh 48*, FXIa inh 102* and FXIIa inh 30.
For COc1cccc(C(=O)NC(=S)Nn2cnnc2)c1OC the results were thrombin 1536 2, hK5 inh 0, FXIa inh -1 and FXIIa inh 6.
For O=C(Cn1ncc2c1-c1ccccc1OC2)Nc1cccc(Cl)c1 the results were thrombin 1536 1, hK5 inh -4, FXIa inh 2 and FXIIa inh 14.
`O=C(c1ccc([N+](=O)[O-])cc1)n1nc(-c2ccccc2)nc1NCc1ccccc1` gave thrombin 1536 87*, hK5 inh 13, FXIa inh 3 and FXIIa inh 11.
Screening COc1cc(S(=O)(=O)N2CCOCC2)ccc1NC(=O)COC(=O)c1ccccn1 returned thrombin 1536 70*, hK5 inh -13, FXIa inh 2 and FXIIa inh 8.
`CCOC(=O)c1cc(-c2ccccc2)sc1NC(=O)CN1C(=O)NC(CC)(c2ccc(F)cc2)C1=O` (stereo not given) gave thrombin 1536 -2, hK5 inh -2, FXIa inh -3 and FXIIa inh 12.
`CCOc1cc(/C=C(/C#N)C(=O)Nc2ccc(O)cc2)cc(Br)c1O` gave thrombin 1536 1, hK5 inh -7, FXIa inh 4 and FXIIa inh 13.
For CCOC(=O)CSc1nnnn1-c1cccc2ccccc12 the results were thrombin 1536 19, hK5 inh 57*, FXIa inh 14 and FXIIa inh 3.
Screening O=C(Cc1ccc([N+](=O)[O-])cc1)Nc1cccc(C(F)(F)F)c1 returned thrombin 1536 -4, hK5 inh -5, FXIa inh 23 and FXIIa inh 31.
CC1CCN(CCOc2ccc(Cl)c(Cl)c2)CC1 was read as thrombin 1536 1, hK5 inh -8, FXIa inh 7 and FXIIa inh 10.
